ChEMBL document CHEMBL4673384, “Studying Histone Deacetylase Inhibition and Apoptosis Induction of Psammaplin A Monomers with Modified Thiol Group” (ACS Med Chem Lett, 2021)
Activity calls are given as the source filed them. No cut-off for these calls is given here.

Assays:
[1] = Toxicity in mouse LL/2 cells inoculated C57BL/6J mouse assessed as effect on body weight by measuring end body weight at 25 mg/kg, ip administered for 12 days and measured for every 2 days (reference value: 18.1 +/- 0.2 g); format: organism-based; settings: in vivo, 288 h, time 12 day
[2] = Toxicity in mouse LL/2 cells inoculated C57BL/6J mouse assessed as effect on body weight by measuring initial body weight at 25 mg/kg, ip administered for 12 days measured for every 2 days (reference value: 18.4 +/- 0.4 g); format: organism-based; settings: in vivo, 288 h, time 12 day
[3] = Antitumor activity against mouse LL/2 cells inoculated in C57BL/6J mouse assessed as reduction of tumor weight at 25 mg/kg, ip administered for 12 days measured at day 14 (reference value: 0.98 +/- 0.07 g); format: functional, Lewis lung carcinoma; settings: time 12 day
[4] = target: T1, Protein deacetylase HDAC6 (Homo sapiens, UniProt Q9UBN7); experiment: Inhibition of recombinant full length C-terminal FLAG-tagged human HDAC6 expressed in baculovirus infected Sf9 cells using Boc-Lys(Ac)-AMC as substrate preincubated for 15 mins followed by substrate addition and measured after 60 mins by fluorescence based assay
T1 sequence (Q9UBN7 whole entry): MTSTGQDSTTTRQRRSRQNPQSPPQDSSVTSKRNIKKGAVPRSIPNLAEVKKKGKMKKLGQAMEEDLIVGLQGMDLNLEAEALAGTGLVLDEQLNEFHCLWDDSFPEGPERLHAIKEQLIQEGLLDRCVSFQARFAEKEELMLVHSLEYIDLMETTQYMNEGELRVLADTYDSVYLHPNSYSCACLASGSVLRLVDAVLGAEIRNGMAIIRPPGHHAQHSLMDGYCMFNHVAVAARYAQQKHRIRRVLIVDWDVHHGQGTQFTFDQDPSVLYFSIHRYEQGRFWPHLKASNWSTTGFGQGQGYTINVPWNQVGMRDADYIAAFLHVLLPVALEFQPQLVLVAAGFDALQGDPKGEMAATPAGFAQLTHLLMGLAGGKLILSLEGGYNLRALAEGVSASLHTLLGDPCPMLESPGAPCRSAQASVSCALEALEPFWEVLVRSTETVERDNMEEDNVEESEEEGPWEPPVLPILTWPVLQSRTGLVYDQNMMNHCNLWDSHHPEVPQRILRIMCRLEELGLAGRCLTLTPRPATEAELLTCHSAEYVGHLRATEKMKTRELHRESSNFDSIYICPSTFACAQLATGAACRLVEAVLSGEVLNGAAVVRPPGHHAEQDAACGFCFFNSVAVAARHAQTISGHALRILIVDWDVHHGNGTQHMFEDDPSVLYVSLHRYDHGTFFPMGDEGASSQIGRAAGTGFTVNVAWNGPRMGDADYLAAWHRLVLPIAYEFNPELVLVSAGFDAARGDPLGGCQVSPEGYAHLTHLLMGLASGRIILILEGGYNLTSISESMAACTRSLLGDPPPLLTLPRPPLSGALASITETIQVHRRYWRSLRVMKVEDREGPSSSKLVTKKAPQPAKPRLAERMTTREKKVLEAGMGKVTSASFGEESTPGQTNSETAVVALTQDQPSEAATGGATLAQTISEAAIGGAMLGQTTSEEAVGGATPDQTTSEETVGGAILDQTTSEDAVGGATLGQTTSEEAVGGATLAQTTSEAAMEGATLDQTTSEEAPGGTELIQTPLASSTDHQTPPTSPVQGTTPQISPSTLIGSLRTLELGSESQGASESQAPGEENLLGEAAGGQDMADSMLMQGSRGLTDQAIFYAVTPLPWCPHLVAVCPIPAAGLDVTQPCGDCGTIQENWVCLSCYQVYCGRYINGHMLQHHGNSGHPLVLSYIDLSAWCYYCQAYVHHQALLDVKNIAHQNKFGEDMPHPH

[5] = target: Histone deacetylase 3/Nuclear receptor corepressor 2 (HDAC3/NCoR2) (Homo sapiens, UniProt O15379); experiment: Inhibition of C-terminal His-tagged recombinant human HDAC3 (1 to 428 residues)/N-terminal GST-tagged recombinant human NCoR2 (395 to 489 residues) co-expressed in baculovirus infected Sf9 cells using Boc-Lys(Ac)-AMC as substrate preincubated for 15 mins followed by substrate addition and measured after 60 mins by fluorescence based assay
[6] = target: T2, Histone deacetylase 2 (Homo sapiens, UniProt Q92769); experiment: Inhibition of recombinant full length C-terminal FLAG-tagged human HDAC2 expressed in baculovirus infected Sf9 cells using Boc-Lys(Ac)-AMC as substrate preincubated for 15 mins followed by substrate addition and measured after 60 mins by fluorescence based assay
[7] = target: T3, Histone deacetylase 1 (Homo sapiens, UniProt Q13547); experiment: Inhibition of recombinant full length C-terminal FLAG/His-tagged human HDAC1 expressed in baculovirus infected Sf9 cells using Boc-Lys(Ac)-AMC as substrate preincubated for 15 mins followed by substrate addition and measured after 60 mins by fluorescence based assay
[8] = tested on: HL-60; experiment: Growth inhibition of human HL-60 cells after 72 hrs by trypan blue dye based assay; format: functional; settings: for GI50: Homo sapiens, HL-60
Procedure, shortened: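 HL-60 leukemia cells were exposed to compound for 72 h. Growth inhibition is reported as IG50 (half the growth inhibition concentration), as means plus SD of three independent experiments.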

[9] = target: T2, Histone deacetylase 2; experiment: Inhibition of HDAC2 in human HL-60 cells assessed as increase in Ac-H3 level at 20 uM incubated for 24 hrs by Western blot analysis; format: cell-based
Procedure, shortened: (§1)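 Compound given to HL-60 cells for 24 h at the stated concentrations, then lysed. Acetyl-histone H3 and acetyl-α-tubulin levels were read by Western blot, with total H3, α-tubulin or β-actin as references.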

[10] = target: Histone deacetylase 3 (Homo sapiens) (UniProt O15379); experiment: Inhibition of HDAC3 in human HL-60 cells assessed as increase in Ac-H3 level at 20 uM incubated for 24 hrs by Western blot analysis; format: cell-based; procedure, shortened: as §1
[11] = target: T3, Histone deacetylase 1; experiment: Inhibition of HDAC1 in human HL-60 cells assessed as increase in Ac-H3 level at 20 uM incubated for 24 hrs by Western blot analysis; format: cell-based; procedure, shortened: as §1
[12] = tested on: HL-60; experiment: Induction of apoptosis in human HL-60 cells assessed as necrotic cells at 20 uM incubated for 24 hrs by propidium iodide and annexin-V FITC staining based FACS analysis (reference value: 0.5 %); format: functional
[13] = tested on: HL-60; experiment: Induction of apoptosis in human HL-60 cells assessed as late apoptotic cells at 20 uM incubated for 24 hrs by propidium iodide and annexin-V FITC staining based FACS analysis (reference value: 3.7 %); format: functional
[14] = tested on: HL-60; experiment: Induction of apoptosis in human HL-60 cells assessed as early apoptotic cells at 20 uM incubated for 24 hrs by propidium iodide and annexin-V FITC staining based FACS analysis (reference value: […]); format: functional
[15] = tested on: HL-60; experiment: Induction of apoptosis in human HL-60 cells assessed as viable cells at 20 uM incubated for 24 hrs by propidium iodide and annexin-V FITC staining based FACS analysis (reference value: 93.9 %); format: functional; settings: read-out: Activity

Histone deacetylase 3/Nuclear receptor corepressor 2 (HDAC3/NCoR2), sequence (O15379 whole entry, the tested form may be a part): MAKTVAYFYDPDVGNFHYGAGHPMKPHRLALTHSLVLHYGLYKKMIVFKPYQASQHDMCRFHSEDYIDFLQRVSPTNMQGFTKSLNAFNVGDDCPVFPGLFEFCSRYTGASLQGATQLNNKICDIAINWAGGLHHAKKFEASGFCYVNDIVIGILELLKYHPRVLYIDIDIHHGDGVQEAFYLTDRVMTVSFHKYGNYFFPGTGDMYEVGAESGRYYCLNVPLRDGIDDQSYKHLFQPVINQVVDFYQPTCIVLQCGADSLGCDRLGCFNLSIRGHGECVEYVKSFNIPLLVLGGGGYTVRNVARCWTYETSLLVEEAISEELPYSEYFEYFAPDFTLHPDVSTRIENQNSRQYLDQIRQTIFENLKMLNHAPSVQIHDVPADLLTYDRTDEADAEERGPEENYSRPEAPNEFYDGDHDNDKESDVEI
Histone deacetylase 3/Nuclear receptor corepressor 2 (HDAC3/NCoR2), sequence (Q9Y618 whole entry, further chain, the tested form may be a part): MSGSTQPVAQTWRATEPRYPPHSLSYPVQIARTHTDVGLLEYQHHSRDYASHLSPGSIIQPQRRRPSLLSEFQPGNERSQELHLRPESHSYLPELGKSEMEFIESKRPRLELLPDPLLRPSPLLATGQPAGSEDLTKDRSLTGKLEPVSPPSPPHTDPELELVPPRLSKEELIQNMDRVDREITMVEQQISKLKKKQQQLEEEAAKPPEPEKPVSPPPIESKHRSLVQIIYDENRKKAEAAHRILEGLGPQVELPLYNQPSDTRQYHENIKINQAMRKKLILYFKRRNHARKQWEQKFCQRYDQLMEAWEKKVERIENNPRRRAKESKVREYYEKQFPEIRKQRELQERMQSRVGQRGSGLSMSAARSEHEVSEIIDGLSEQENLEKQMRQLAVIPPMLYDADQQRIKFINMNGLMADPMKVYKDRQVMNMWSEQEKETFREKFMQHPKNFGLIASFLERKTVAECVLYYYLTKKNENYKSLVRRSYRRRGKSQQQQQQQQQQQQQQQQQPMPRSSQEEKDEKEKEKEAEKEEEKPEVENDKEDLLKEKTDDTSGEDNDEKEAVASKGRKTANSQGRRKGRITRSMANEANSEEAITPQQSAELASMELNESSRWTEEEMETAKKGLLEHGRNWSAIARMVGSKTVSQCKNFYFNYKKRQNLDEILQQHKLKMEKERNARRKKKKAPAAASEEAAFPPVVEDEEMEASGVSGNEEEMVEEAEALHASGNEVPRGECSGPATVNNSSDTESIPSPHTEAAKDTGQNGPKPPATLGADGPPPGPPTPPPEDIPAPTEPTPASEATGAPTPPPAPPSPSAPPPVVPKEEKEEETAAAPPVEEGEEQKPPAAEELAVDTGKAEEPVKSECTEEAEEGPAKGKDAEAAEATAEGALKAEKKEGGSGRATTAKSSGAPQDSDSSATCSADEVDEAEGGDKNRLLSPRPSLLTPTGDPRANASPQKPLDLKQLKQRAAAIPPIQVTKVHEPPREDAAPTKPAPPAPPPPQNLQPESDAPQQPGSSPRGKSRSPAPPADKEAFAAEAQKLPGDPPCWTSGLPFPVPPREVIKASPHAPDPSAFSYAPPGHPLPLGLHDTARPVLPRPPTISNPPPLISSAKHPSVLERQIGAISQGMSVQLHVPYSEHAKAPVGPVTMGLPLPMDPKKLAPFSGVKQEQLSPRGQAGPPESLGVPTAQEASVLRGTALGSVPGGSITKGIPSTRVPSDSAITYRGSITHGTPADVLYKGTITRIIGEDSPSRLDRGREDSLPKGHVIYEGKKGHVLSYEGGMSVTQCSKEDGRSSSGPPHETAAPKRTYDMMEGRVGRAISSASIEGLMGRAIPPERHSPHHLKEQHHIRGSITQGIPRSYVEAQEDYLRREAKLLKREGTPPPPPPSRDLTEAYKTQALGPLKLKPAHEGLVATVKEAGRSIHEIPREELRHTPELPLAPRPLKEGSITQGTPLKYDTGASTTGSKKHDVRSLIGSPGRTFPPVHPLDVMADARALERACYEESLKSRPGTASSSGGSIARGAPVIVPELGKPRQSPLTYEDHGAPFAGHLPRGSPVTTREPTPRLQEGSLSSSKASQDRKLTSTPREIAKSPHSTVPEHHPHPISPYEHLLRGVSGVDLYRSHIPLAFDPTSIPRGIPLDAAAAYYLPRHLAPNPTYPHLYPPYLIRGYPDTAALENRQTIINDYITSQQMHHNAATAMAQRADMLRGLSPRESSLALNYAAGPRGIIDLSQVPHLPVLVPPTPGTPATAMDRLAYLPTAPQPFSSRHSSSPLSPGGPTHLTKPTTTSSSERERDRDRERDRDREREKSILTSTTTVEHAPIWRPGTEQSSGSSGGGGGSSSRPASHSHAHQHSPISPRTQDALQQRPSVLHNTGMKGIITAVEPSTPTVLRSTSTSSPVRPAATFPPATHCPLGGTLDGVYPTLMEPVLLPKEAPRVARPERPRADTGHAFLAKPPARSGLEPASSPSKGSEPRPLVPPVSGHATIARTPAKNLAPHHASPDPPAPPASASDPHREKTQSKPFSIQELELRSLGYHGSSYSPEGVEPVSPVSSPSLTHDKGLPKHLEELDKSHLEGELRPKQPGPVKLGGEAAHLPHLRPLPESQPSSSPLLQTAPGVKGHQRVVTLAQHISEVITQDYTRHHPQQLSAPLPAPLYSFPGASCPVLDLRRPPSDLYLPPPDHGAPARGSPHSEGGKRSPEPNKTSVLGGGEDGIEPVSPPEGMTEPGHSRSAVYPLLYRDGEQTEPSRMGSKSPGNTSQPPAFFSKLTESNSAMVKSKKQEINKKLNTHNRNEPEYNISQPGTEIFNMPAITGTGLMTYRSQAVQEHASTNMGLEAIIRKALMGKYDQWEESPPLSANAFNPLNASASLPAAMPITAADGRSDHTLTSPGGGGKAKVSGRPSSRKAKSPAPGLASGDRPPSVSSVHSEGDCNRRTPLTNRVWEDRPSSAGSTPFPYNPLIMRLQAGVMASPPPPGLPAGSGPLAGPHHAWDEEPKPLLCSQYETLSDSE
T2 sequence (Q92769 whole entry): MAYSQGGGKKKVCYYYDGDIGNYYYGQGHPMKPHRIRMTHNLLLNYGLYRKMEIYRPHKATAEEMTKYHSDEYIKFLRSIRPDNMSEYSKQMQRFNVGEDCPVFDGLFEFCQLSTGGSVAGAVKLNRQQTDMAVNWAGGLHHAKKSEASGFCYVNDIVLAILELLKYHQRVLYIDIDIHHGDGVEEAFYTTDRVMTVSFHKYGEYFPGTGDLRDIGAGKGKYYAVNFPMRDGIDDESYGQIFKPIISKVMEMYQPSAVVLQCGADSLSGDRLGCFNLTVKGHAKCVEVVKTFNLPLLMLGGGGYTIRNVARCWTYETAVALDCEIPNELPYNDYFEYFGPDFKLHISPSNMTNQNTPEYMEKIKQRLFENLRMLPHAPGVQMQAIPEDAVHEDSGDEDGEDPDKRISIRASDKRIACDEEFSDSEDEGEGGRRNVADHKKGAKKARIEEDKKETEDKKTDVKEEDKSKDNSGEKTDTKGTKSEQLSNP
T3 sequence (Q13547 whole entry): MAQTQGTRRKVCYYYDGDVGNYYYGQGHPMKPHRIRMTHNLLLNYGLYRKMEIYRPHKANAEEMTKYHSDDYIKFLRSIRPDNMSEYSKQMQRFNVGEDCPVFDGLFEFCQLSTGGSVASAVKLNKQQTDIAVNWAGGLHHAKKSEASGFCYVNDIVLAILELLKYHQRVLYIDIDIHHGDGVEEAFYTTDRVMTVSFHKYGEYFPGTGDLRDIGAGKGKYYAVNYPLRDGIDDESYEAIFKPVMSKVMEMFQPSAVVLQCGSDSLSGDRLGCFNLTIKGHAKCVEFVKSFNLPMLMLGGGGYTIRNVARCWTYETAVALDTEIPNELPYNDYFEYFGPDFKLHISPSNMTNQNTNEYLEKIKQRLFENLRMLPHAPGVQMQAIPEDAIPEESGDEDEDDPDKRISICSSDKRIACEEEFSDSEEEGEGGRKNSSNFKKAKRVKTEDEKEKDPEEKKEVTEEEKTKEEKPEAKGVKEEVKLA
Histone deacetylase 3 (Homo sapiens), sequence (O15379 whole entry): as the sequence (O15379 whole entry, the tested form may be a part) above

For `O=C(CCCCCCC(=O)Nc1ccccc1)NO` [VORINOSTAT], the Activity [1] was 18.1 g, the Activity [2] was 17.9 g and the Activity [3] was 0.55 g.

`Nc1ccccc1NC(=O)CCNC(=O)/C(Cc1ccc(O)c(Br)c1)=N/O` showed an IC50 [4] greater than 10 µM, an IC50 [5] greater than 10 µM and an IC50 [6] greater than 10 µM. The IC50 [7] was greater than 10 µM and the IG50 [8] was greater than 40 µM.

For `Nc1ccccc1NC(=O)CCCNC(=O)/C(Cc1ccc(O)c(Br)c1)=N/O`, the IC50 [4] was greater than 10 µM, the IC50 [5] was 1.83 µM and the IC50 [6] was greater than 10 µM. The IC50 [7] was greater than 10 µM and the IG50 [8] was greater than 40 µM.

In the case of `CCCNC(=O)/C(Cc1ccc(O)c(Br)c1)=N/O`, the inhibition [9] is reported as “inactive”, the inhibition [10] is reported as “inactive” and the inhibition [11] is reported as “inactive”. It also gave an Activity [12] of 0.2%, an Activity [13] of 2.5% and an Activity [14] of 1.8%. It also gave a viability at 20 µM [15] of 95.5%, an IC50 [4] greater than 10 µM and an IC50 [5] greater than 10 µM. The IC50 [6] was greater than 10 µM, the IC50 [7] was greater than 10 µM and the GI50 [8] was 13.5 µM.

In the case of `Nc1ccccc1NC(=O)CNC(=O)/C(Cc1ccc(O)c(Br)c1)=N/O`, the IC50 [4] is reported as greater than 10 µM, the IC50 [5] is reported as greater than 10 µM and the IC50 [6] is reported as greater than 10 µM. The IC50 [7] was greater than 10 µM and the IG50 [8] was greater than 40 µM.

In the case of `O=C(O)CCNC(=O)/C(Cc1ccc(O)c(Br)c1)=N/O`, the inhibition [9] is reported as “inactive”, the inhibition [10] is reported as “inactive” and the inhibition [11] is reported as “inactive”. The Activity [12] was 0.2%, the Activity [13] was 3.4% and the Activity [14] was 2.2%. It also gave a viability at 20 µM [15] of 94.2%, an IC50 [4] greater than 10 µM and an IC50 [5] greater than 10 µM. It also gave an IC50 [6] greater than 10 µM, an IC50 [7] greater than 10 µM and a GI50 [8] of 11.8 µM.
